Assay results from different studies.
Each line is one published result; the experiments were not run side by side.
Target: Alpha-glucosidase MAL12 (MAL12, Saccharomyces cerevisiae S288c, UniProt P53341)
Observed: enzyme activity
Action: inhibitor

For `CC1(C)CC(=O)C2=C(C1)n1c(=O)c3ccccc3c(=O)n1C2c1cn(-c2ccccc2)nc1-c1ccc(Br)cc1` (stereo not shown), the IC50 was 353 µM (absorbance).
The IC50 of `Nc1c(-c2ccc(Cl)cc2)nc2ncnn2c1-c1cccs1` is reported as 82.4 µM (absorbance).
The IC50 of `C[C@H]1CN(C(=O)Nc2ccc(C(F)(F)F)cc2)CCN1c1ccnc(Nc2ccc(Cl)c(Cl)c2)n1` is reported as 1.69 µM (absorbance; pH 6.9).
The IC50 of `Nc1c(-c2ccccc2)nc2ncnn2c1-c1ccccc1Cl` is reported as 125 µM (absorbance).
For `CCCCCCCCCCCCCCCCCC(=O)OCC(C)(C)CC1=C(O)C(=O)c2ccccc2C1=O`, the IC50 was 25.7 µM.
The IC50 of `CC(=O)C1=C(C)n2c(=O)c3ccccc3c(=O)n2C1c1cn(-c2ccccc2)nc1-c1ccc([N+](=O)[O-])cc1` (stereo not shown) is reported as 86.7 µM (absorbance).
`Nc1c(-c2ccccc2)nc2ncnn2c1-c1cccc(Cl)c1` has an IC50 of 82.5 µM (absorbance).
For `CC(C)(CO)CC1=C(O)C(=O)c2ccccc2C1=O`, the IC50 was greater than 200 µM.
The IC50 of `Cc1ccc(-c2nn(-c3ccccc3)cc2C2C3=C(CC(C)(C)CC3=O)n3c(=O)c4ccccc4c(=O)n32)cc1` (stereo not shown) is reported as 282 µM (absorbance).
For `C[C@H]1CN(C(=O)Nc2ccc(Cl)c(Cl)c2)CCN1c1ccnc(Nc2ccc(Cl)cc2)n1`, the IC50 was 1.82 µM (absorbance; pH 6.9).
`CC(=O)C1=C(C)n2c(=O)c3ccccc3c(=O)n2C1c1cn(-c2ccccc2)nc1-c1ccc(Cl)cc1` (stereo not shown) gave an IC50 of 359 µM (absorbance).
The IC50 of `COc1ccc(-c2nc3ncnn3c(-c3cccs3)c2N)cc1` is reported as 120 µM (absorbance).
The IC50 of `C[C@@H]1CN(C(=O)Nc2ccc(C(F)(F)F)cc2)CCN1c1ccnc(Nc2ccc(Cl)cc2)n1` is reported as 3.47 µM (absorbance; pH 6.9).
With `COc1cc(/C=C/c2ccc(O)cc2)cc(OC)c1` the IC50 was 1570 µM (absorbance; pH 6.8).
`CC(=O)C1=C(C)n2c(=O)c3ccccc3c(=O)n2C1c1cn(-c2ccccc2)nc1-c1ccc(C)cc1` (stereo not shown) has an IC50 of 167 µM (absorbance).
For `C[C@H]1CN(C(=O)Nc2ccc(C(F)(F)F)cc2)CCN1c1ccnc(Nc2ccc(Cl)c(OCc3ccccc3)c2)n1`, the IC50 was 1.5 µM (absorbance; pH 6.9).
